For assay [1], the target named is T1, Sodium channel protein type 5 subunit alpha (Homo sapiens, UniProt Q14524). As to the kind of experiment: Inhibition of human Nav1.5 channel expressed in HEK293 cells assessed as blockade of veratridine-induced late inward sodium current elicited at -30 mV from holding potential -110 mV at 10 uM by patch clamp method. It counts as cell-based. Summed up:
(§1)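 HEK293 cells expressing hNaV1.5, room temperature (19-22 °C). Pipette (mmol): NaCl 10, CsCl 110, CaCl2 1, HEPES 10, EGTA 10, Mg-ATP 5, glucose 10, pH 7.3; bath: NaCl 30, CsCl 100, MgCl2 2, CaCl2 2, HEPES 10, glucose 5, pH 7.4. Veratridine 40 μM; 350 ms pulses to -30 mV at 0.2 Hz; late INa = mean current over last 10 ms; DMSO final 0.1%.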

The target of assay [2] is T1, Sodium channel protein type 5 subunit alpha. As to the kind of experiment: Inhibition of human Nav1.5 channel expressed in HEK293 cells assessed as blockade of veratridine-induced late inward sodium current elicited at -30 mV from holding potential -90 mV at 10 uM by patch clamp method. Type of assay: cell-based. The method in brief: as §1
For orientation: Patch clamp records ionic current or voltage across a cell membrane.

The subject of assay [3] is Heart. Nature of the assay: Cardioprotective activity in Langendorff-perfused guinea pig heart assessed as inhibition of global ischemia-induced diastolic contracture at 1 uM. The following applies: Cavia porcellus. It counts as functional. Summed up: (§2)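 Female Hartley guinea pig hearts, Langendorff-perfused at constant 800 mm H2O with modified Krebs (pH 7.4, 95% O2/5% CO2), 37 °C, LV latex balloon. After 45-60 min equilibration, compound or vehicle perfused 15 min, then 50 min global normothermic ischemia and 60 min reperfusion; one concentration per heart. LVDP, end-diastolic pressure, heart rate, dP/dt, coronary flow recorded.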

The test system of assay [4] is Cardiac atrium. The following applies: Rattus norvegicus, Wistar, 1 uM.
For assay [5], the system named is Heart. As to the kind of experiment: Cardiovascular activity in Langendorff-perfused guinea pig heart assessed as change in heart rate at 1 uM. Type of assay: functional, Cavia porcellus. The method in brief: as §2
Assay [6] concerns Heart. As to the kind of experiment: Cardiovascular activity in Langendorff-perfused guinea pig heart assessed as change in coronary vascular resistance at 1 uM. It counts as functional, Cavia porcellus. Summed up: as §2
The test system of assay [7] is Heart. As to the kind of experiment: Cardiovascular activity in Langendorff-perfused guinea pig heart assessed as change in left ventricular developed pressure at 1 uM. It counts as functional, Cavia porcellus. The method in brief:
as §2

The species named for assay [8] is Sus scrofa. As to the kind of experiment: Cardioprotective activity against myocardial ischemia-reperfusion in Landrace pig heart assessed as prevention of post reperfusion injury after 48 hrs. It counts as functional, tissue-based. Summed up: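 Anaesthetised male Landrace pigs (18-25 kg); LCX occluded 60 min, reperfused 48 h. Compound i.v. bolus 10 min pre-ischemia plus infusion through occlusion and first 30 min reperfusion. Evans blue delineates area at risk, TTC (0.1%) stains viable tissue; 10 mm LV slices imaged; necrosis expressed as % of area at risk. Means ± SEM; ANOVA with Dunnett's test.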

Assay [9] can be described thus: Cardioprotective activity in […] Landrace pig heart assessed decrease in myocardial infarct size […]. It counts as functional, Sus scrofa. Also on record: scale not given: the % may be the effect or the level left.
For assay [10], the system named is Plasma. As to the kind of experiment: Cardioprotective activity in […] Landrace pig assessed decrease in troponin 1 plasma level administered iv 60 mins before ischemia measured after 6 hrs of reperfusion. Type of assay: functional, organism-based. The following applies: Sus scrofa.
Assay [11] is filed under the species Sus scrofa. As to the kind of experiment: Cardioprotective activity in […] Landrace pig assessed enhancement of Na+ current. Type of assay: functional, organism-based.
Assay [12] concerns Sus scrofa. As to the kind of experiment: Cardioprotective activity in […] Landrace pig heart assessed as change in blood flow administered iv 60 mins before ischemia followed by 48 hrs of reperfusion. It counts as functional, organism-based.
The subject of assay [13] is Sus scrofa. Nature of the assay: Cardioprotective activity in […] Landrace pig heart assessed as change collateral circulation administered iv 60 mins before ischemia followed by 48 hrs of reperfusion. It counts as functional, organism-based.
The nature of assay [14]: Cardioprotective activity in […] Landrace pig heart assessed decrease in myocardial infarct volume […] followed by 30 mins of reperfusion. Type of assay: functional, Sus scrofa. Also on record: scale not given: the % may be the effect or the level left.

One may read the inhibition as the relative decrease from the control value, in per cent.

Calls of active or inactive are those of the source. The rule behind the calls is not given here.

T1 sequence (Q14524 whole entry): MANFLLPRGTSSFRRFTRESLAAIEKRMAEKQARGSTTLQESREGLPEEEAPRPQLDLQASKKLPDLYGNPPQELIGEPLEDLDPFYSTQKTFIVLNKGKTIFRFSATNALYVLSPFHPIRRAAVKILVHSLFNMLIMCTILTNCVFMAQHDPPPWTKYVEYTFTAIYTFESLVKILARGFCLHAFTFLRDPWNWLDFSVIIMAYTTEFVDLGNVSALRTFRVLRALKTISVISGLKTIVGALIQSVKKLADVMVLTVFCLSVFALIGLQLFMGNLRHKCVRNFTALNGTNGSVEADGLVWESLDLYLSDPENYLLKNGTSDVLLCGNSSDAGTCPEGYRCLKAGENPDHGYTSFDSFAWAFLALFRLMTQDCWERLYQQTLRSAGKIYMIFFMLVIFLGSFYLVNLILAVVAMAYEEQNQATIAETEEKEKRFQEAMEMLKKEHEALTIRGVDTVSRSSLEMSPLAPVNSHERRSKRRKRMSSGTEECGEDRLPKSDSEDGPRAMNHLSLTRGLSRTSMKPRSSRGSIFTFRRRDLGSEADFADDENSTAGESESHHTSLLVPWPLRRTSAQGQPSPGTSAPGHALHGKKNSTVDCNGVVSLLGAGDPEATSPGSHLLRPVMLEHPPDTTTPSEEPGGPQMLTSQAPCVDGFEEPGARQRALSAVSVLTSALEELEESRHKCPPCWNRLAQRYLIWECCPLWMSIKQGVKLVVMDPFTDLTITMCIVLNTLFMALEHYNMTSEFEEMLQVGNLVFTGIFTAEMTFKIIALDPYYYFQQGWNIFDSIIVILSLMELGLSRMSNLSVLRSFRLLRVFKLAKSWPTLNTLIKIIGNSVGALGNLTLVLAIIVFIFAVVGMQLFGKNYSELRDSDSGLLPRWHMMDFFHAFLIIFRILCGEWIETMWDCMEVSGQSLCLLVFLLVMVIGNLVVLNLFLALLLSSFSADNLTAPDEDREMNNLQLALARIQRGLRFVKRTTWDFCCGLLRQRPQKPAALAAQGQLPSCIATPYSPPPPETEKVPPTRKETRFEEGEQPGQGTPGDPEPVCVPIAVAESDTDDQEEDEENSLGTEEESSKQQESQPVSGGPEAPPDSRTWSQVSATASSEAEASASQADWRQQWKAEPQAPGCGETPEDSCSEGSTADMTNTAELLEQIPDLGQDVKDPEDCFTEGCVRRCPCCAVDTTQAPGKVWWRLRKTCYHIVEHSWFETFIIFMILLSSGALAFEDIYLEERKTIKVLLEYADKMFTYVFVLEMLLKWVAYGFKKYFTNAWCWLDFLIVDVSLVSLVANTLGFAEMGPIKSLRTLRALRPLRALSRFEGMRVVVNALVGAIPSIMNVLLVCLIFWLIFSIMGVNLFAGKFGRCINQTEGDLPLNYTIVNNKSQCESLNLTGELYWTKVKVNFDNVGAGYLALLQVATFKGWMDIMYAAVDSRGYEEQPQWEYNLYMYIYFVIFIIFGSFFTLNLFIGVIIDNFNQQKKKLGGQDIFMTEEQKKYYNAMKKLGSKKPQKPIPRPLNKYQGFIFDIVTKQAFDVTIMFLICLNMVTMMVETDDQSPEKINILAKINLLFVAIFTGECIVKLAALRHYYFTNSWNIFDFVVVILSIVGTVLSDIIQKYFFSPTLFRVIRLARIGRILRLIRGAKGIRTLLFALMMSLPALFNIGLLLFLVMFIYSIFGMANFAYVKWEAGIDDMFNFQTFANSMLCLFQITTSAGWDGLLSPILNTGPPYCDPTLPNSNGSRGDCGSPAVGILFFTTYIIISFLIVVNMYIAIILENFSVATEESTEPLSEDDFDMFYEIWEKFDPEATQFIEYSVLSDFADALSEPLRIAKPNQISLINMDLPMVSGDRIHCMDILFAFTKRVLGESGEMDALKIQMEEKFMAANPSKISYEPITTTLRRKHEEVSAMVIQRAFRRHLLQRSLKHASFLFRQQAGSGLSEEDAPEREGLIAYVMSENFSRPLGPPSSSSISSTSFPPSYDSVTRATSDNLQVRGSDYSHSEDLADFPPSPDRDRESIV

Take `C[C@@H](CN[C@@H]1COc2ccccc2SC1)CSc1cccc2ncoc12`: the inhibition at 10 µM is 16% in assay [1] and 26% in assay [2]. Besides, in assay [3], the inhibition at 1 µM amounted to 84%.

For `Cc1cccc(SC[C@@H](C)CN[C@@H]2COc3ccccc3SC2)c1CO`, the inhibition at 10 µM in assay [1] worked out at 45%; in assay [2], 58%. Moreover, the inhibition at 1 µM in [3] was found to be 31%.

For `CC(C)c1cccc(SC[C@@H](C)CN[C@@H]2COc3ccccc3SC2)c1O`, the inhibition at 10 µM in assay [1] came out at 38%; in [2] it was 46%.

As to `C[C@@H](CN[C@@H]1COc2ccccc2SC1)CSc1cccc2c1OCO2`, the inhibition at 10 µM in assay [1] stood at 32%; in assay [2], 54%. Moreover, in assay [3], the inhibition at 1 µM is 22%.

For the compound `COc1c(C)cccc1SC[C@@H](C)CN[C@@H]1COc2ccccc2SC1`, the inhibition at 10 µM in assay [1] was determined as 28%; in assay [2], 32%.

For `C[C@@H](CN[C@@H]1COc2ccccc2SC1)CSc1cccc2ccoc12`, the values for the inhibition at 10 µM in assay [1] and in assay [2] were 73% and 82%, respectively. In addition, the inhibition at 1 µM in assay [3] amounted to 68%.

Take `CCOc1ccccc1SC[C@@H](C)CN[C@@H]1COc2ccccc2SC1`: the inhibition at 10 µM in [1] amounted to 41%; in assay [2] it was 54%.

As for `COc1cccc(SC[C@@H](C)CN[C@@H]2COc3ccccc3SC2)c1N`, the inhibition at 10 µM in [1] turned out to be 13%; in assay [2], 18%. Besides, the inhibition at 1 µM in [3] was determined as 21%.

Take `COc1cccc(SC[C@@H](C)CN[C@@H]2COc3ccccc3SC2)c1O`: the inhibition at 10 µM was determined as 35% in assay [1] and 46% in assay [2]. Further, the inhibition at 1 µM in assay [3] came out at 46%.

Turning to `COc1ccccc1SC[C@@H](C)CN[C@@H]1COc2ccccc2SC1`, the inhibition at 1 µM in assay [3] stood at 65%.

Consider `C[C@@H](CN[C@@H]1COc2ccccc2SC1)CSc1cccc2c1OCC2`, for which the inhibition at 10 µM in assay [1] stood at 47%; in assay [2], 56%. In assay [3], the inhibition at 1 µM came to 72%.

In the case of `C[C@@H](CN[C@@H]1COc2ccccc2SC1)CSc1cccc2cc[nH]c12`, the inhibition at 10 µM in assay [1] and in assay [2] was 8% each time.

Regarding `Cc1cccc(SC[C@@H](C)CN[C@@H]2COc3ccccc3SC2)c1N`, the inhibition at 10 µM in [1] and in [2] was 26% in each case. In addition, the inhibition at 1 µM in assay [3] came out at 35%.

Take `C[C@@H](CN[C@@H]1COc2ccccc2SC1)CSc1cccc(F)c1N`: the inhibition at 10 µM in assay [1] was 11%; in [2], 19%. In addition, in assay [3], the inhibition at 1 µM was found to be 33%.

Take `C[C@@H](CN[C@@H]1COc2ccccc2SC1)CSc1cccc(N)c1O`: the inhibition at 10 µM in assay [1] was 11%; in [2], 19%.

In the case of `C[C@@H](CN[C@@H]1COc2ccccc2SC1)CSc1cccc2cn[nH]c12`, the figures for the inhibition at 10 µM in [1] and in [2] were 34% and 44%, respectively. The inhibition at 1 µM in assay [3] was 73%.

As to `Cc1ccccc1SC[C@@H](C)CN[C@@H]1COc2ccccc2SC1`, the inhibition at 10 µM in assay [1] came out at 11%; in assay [2], 14%.

Consider `C[C@@H](CN[C@@H]1COc2ccccc2SC1)CSc1cccc(F)c1O`, for which the inhibition at 10 µM in assay [1] was found to be 38%; in assay [2], 40%. In [3], the inhibition at 1 µM was 54%.

With `C[C@@H](CN[C@@H]1COc2ccccc2SC1)CSc1cccc(C(N)=O)c1O`, the figures for the inhibition at 10 µM in [1] and in assay [2] were 59% and 65%, respectively. The inhibition at 1 µM in [3] is 43%.

For the compound `NC1=N[C@H](O)[C@H]2[C@H]3O[C@]4(O)O[C@@H]([C@@H](O)[C@@]2(N1)[C@@H]4O)[C@]3(O)CO`, the inhibition in assay [4] was 64%.

On to `Cc1cccc(SC[C@@H](C)CN[C@@H]2COc3ccccc3SC2)c1O`, for which the inhibition at 10 µM stood at 73% in [1] and 87% in [2]. Also, the inhibition at 1 µM in [3] came to 70%. The Activity is listed as 0.1 bpm in assay [5], -1.6 dyn.s.cm'-5.10'4 in assay [6], -5.9 mmHg in assay [7] and 3.5% in assay [9]. Besides, the outcome in assay [8] and in assay [10] was Active. For the same compound, the result in [11], in assay [12] and in assay [13] was inactive.

Take `CCc1cccc(SC[C@@H](C)CN[C@@H]2COc3ccccc3SC2)c1O`: the inhibition at 10 µM in [1] and in assay [2] was 56% throughout. Also, the inhibition at 1 µM in assay [3] came to 13%.

For `CC(C)c1ccc(C(=O)N=C(N)N)cc1S(C)(=O)=O` [CARIPORIDE], the inhibition at 1 µM in [3] worked out at 6%. In addition, the outcome in assay [8] and in [10] was Active. This compound displayed an Activity in [14] of 6.8%.

(Values after ChEMBL document CHEMBL1158452, “Na+ currents in cardioprotection: better to be late” (J Med Chem, 2009).)
